Measured values: publication PMC8904266 (Drug Design, Development and Therapy, 2022)
Values joined by “and” are separate entries in the source; they are usually repeats but may differ in a detail not shown here. Equal entries are not always repeated. Values belong to the compound of their own block, whether it stands above or below them.

Experiments:
WISH normal cell line = assay: Cytotoxic effect against normal cell line; assay type: cell-based; details: read-out: IC50 WISH
MDA breast cancer cells = assay: In vitro antitumor MTT assay, MDA; assay type: cell-based, human; details: for IC50: Homo sapiens, 24 h, read-out: IC50 MDA; for selectivity index to MDA: WISH versus MDA
Outline: (§1)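 ATCC cell lines grown in RPMI-1640 with 10% FBS, penicillin/streptomycin, at 37 °C and 5% CO2. Seeded at 1.0×10^4 cells/well for 48 h, then treated 24 h with a range of test compound concentrations. MTT (5 mg/mL solution) added for 4 h; formazan dissolved in DMSO and read at 570 nm. IC50 from percent viability; mean ± S.D. of three separate experiments.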

A549 lung cancer cells = assay: In vitro antitumor MTT assay, A549; assay type: cell-based, human; details: for IC50: Homo sapiens, A549, 24 h, read-out: IC50 A549; for selectivity index to A549: WISH versus A549
Outline: as §1

[1] = test system: Caco-2 colon cancer cells; assay: In vitro antitumor MTT assay, Caco-2; assay type: cell-based, human; details: Homo sapiens, Caco-2, 24 h, read-out: IC50 Caco-2
Outline: as §1

HepG-2 hepatoma cells = assay: In vitro antitumor MTT assay, HepG-2; assay type: cell-based, human; details: for selectivity index to HepG-2: WISH versus HepG-2; for IC50: read-out: IC50 HepG-2, MTT, 24 h treatment, mean of three experiments
Outline: as §1

VEGFR-2 kinase = VEGFR-2 kinase (Homo sapiens, UniProt P35968); assay: biochemical; details: VEGFR-2, IC50, VEGFR-2 Kinase Assay Kit (BPS-Bioscience), luminescence
[2] = In vitro antitumor MTT assay, Caco-2; assay type: cell-based, human; details: human, Caco-2
Outline: as §1

Bcl-2 = assay: Western blot analysis, Bcl-2; assay type: cell-based, human; details: HepG-2, 9.52 µM, 48 h
Outline: (§2)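 HepG-2 treated 48 h with 9.52 µM test compound or DMSO control. Lysed at pH 7.4 (Tris, EDTA, EGTA, NaCl, NP-40, Triton X-100, protease/phosphatase inhibitors), freeze-thawed at −80 °C, sonicated and centrifuged. 30 µg protein run on SDS-PAGE and blotted to PVDF. Primary antibody 1:1000 overnight at 4 °C; HRP secondary 1:2000. ECL detection; bands normalized to β-actin, control set to 1; mean ± SEM, n=3.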

p53 = assay: Western blot analysis, p53; assay type: cell-based, human; details: 48 h
Outline: as §2

BAX/Bcl-2 ratio = assay: Western blot analysis, BAX/Bcl-2 ratio; assay type: cell-based, human; details: HepG-2, 9.52 µM, 48 h
Outline: as §2

BAX = assay: Western blot analysis, BAX; assay type: cell-based, human; details: HepG-2, 9.52 µM, 48 h
Outline: as §2

HepG-2 cells [3] = assay: Cell cycle analysis; assay type: cell-based, human; details: HepG-2, 9.52 µM, 48 h
caspase-3 = assay: Western blot analysis, caspase-3; assay type: cell-based, human; details: HepG-2, 9.52 µM, 48 h
Outline: as §2

HepG-2 cells [4] = assay: Annexin V-FITC/PI apoptosis assay; assay type: cell-based, human
Outline: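 HepG-2 cells seeded and incubated 24 h, then exposed to test compound at 9.52 µM. Harvested cells washed 3× in PBS, […] double-stained with Annexin V-FITC/propidium iodide for 20 min in the dark. Early/late apoptotic and necrotic fractions measured by flow cytometry. Mean ± SEM of 3 experiments; unpaired t-test versus untreated control.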

VEGFR-2 kinase, sequence (P35968 20-1356): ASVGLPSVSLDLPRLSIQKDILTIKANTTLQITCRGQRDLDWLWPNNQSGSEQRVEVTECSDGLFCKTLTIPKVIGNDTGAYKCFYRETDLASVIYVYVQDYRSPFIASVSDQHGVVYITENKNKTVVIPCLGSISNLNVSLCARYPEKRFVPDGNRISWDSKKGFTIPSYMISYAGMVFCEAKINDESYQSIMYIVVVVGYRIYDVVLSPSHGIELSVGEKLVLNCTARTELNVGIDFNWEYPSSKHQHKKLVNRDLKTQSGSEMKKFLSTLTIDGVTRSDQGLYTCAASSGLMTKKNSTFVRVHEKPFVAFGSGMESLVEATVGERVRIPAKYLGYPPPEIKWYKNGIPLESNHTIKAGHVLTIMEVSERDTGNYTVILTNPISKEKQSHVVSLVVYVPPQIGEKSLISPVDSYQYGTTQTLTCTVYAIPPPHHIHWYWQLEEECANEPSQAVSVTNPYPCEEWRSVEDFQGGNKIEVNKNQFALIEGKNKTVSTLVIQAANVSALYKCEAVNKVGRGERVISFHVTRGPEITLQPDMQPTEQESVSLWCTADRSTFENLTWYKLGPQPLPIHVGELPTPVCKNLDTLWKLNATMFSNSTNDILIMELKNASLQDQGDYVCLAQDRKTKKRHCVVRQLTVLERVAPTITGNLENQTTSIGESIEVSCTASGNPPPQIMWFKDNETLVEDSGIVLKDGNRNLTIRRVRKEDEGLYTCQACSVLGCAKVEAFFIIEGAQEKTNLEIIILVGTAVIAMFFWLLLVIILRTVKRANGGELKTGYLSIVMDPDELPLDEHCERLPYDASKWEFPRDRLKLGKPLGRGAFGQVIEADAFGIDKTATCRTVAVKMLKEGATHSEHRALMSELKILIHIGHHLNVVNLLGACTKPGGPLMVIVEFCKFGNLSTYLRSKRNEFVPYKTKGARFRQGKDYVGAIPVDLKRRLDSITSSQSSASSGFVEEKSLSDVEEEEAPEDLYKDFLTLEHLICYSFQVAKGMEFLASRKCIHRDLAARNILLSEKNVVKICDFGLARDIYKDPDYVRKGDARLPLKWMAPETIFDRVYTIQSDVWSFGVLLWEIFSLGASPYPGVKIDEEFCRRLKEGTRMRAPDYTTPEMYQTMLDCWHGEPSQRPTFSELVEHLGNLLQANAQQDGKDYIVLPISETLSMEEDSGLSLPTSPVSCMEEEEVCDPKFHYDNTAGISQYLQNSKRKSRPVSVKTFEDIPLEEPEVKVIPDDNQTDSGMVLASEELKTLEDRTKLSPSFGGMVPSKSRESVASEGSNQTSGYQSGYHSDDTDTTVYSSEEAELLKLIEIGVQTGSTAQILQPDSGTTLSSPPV

Compound: O=C(CN1CCN(c2nc3ccccc3nc2Cl)CC1)Nc1ccccc1 [Compound 10a, 2-(4-(3-chloroquinoxalin-2-yl)piperazin-1-yl)-N-phenylacetamide]
- IC50 (WISH normal cell line): 30.5 µM
- IC50 (MDA breast cancer cells): 14.4 µM
- IC50 (A549 lung cancer cells): 9.03 µM
- IC50 [1]: 14.2 µM

Compound: COc1ccc(NC(=O)CN2CCN(c3nc4ccccc4nc3Cl)CC2)cc1 [Compound 10b, 2-(4-(3-chloroquinoxalin-2-yl)piperazin-1-yl)-N-(4-methoxyphenyl)acetamide]
- IC50 (WISH normal cell line): 45.7 µM
- IC50 (MDA breast cancer cells): 11.6 µM
- IC50 (A549 lung cancer cells): 6.48 µM
- IC50 [1]: 14.6 µM

Compound: O=C(CN1CCN(c2nc3ccccc3nc2Cl)CC1)Nc1ccc(Cl)cc1 [Compound 10c, N-(4-chlorophenyl)-2-(4-(3-chloroquinoxalin-2-yl)piperazin-1-yl)acetamide]
- IC50 (WISH normal cell line): 48 µM
- IC50 (MDA breast cancer cells): 11.3 µM
- IC50 (A549 lung cancer cells): 9.57 µM
- IC50 [1]: 9.42 µM

Compound: O=C(CN1CCN(c2nc3ccccc3nc2Cl)CC1)Nc1ccc(F)cc1 [Compound 10d, 2-(4-(3-chloroquinoxalin-2-yl)piperazin-1-yl)-N-(4-fluorophenyl)acetamide]
- IC50 (WISH normal cell line): 82.2 µM
- IC50 (MDA breast cancer cells): 16.6 µM
- IC50 (A549 lung cancer cells): 10.9 µM
- IC50 [1]: 32.8 µM

Compound: Cc1ccc(NC(=O)CN2CCN(c3nc4ccccc4nc3Cl)CC2)cc1 [Compound 10e, 2-(4-(3-chloroquinoxalin-2-yl)piperazin-1-yl)-N-(p-tolyl)acetamide]
- IC50 (WISH normal cell line): 106 µM
- selectivity index to HepG-2 (HepG-2 hepatoma cells): 13.17
- IC50 (MDA breast cancer cells): 14.3 µM
- selectivity index to MDA (MDA breast cancer cells): 7.43
- IC50 (VEGFR-2 kinase): 0.241 ± 0.021 µM
- IC50 (A549 lung cancer cells): 11.6 µM
- selectivity index to A549 (A549 lung cancer cells): 9.18
- IC50 [1]: 16.3 µM
- selectivity ratio at 24 h [2]: 6.51

Compound: CC(=O)c1ccc(NC(=O)CN2CCN(c3nc4ccccc4nc3Cl)CC2)cc1 [Compound 10f, N-(4-acetylphenyl)-2-(4-(3-chloroquinoxalin-2-yl)piperazin-1-yl)acetamide]
- IC50 (WISH normal cell line): 65.5 µM
- IC50 (MDA breast cancer cells): 16.1 µM
- IC50 (A549 lung cancer cells): 10.3 µM
- IC50 [1]: 28.4 µM

Compound: O=C(CN1CCN(c2nc3ccccc3nc2Cl)CC1)Nc1ccc([N+](=O)[O-])cc1 [Compound 10g, 2-(4-(3-chloroquinoxalin-2-yl)piperazin-1-yl)-N-(4-nitrophenyl)acetamide]
- IC50 (WISH normal cell line): 85 µM
- IC50 (MDA breast cancer cells): 10.5 µM
- IC50 (VEGFR-2 kinase): 0.332 ± 0.028 µM
- IC50 (A549 lung cancer cells): 8.36 µM
- IC50 [1]: 15.9 µM

Compound: O=C(CN1CCN(c2nc3ccccc3nc2Cl)CC1)NCc1ccccc1 [Compound 11, N-benzyl-2-(4-(3-chloroquinoxalin-2-yl)piperazin-1-yl)acetamide]
- Bcl-2 expression level compared to control (Bcl-2; in words): decreased to half
- Protein Level (Normalized to β-Actin) Bcl-2 (Bcl-2; control set to 1, mean ± SEM): 0.50 ± 0.03
- IC50 (WISH normal cell line): 129 µM
- selectivity index to HepG-2 (HepG-2 hepatoma cells): 13.57
- increase in P53 expression compared to control (p53; HepG-2, 9.52 µM (IC50 value)): 3 fold
- Protein Level (Normalized to β-Actin) P53 (p53; HepG-2, 9.52 µM, control set to 1, mean ± SEM): 3.07 ± 0.24
- increase in BAX/Bcl-2 ratio compared to control (BAX/Bcl-2 ratio): 4 fold
- Protein Level (Normalized to β-Actin) BAX/Bcl-2 Ratio (BAX/Bcl-2 ratio; control set to 1, mean ± SEM): 4.25 ± 0.47
- BAX protein expression level compared to control (BAX; in words): double increase
- Protein Level (Normalized to β-Actin) BAX (BAX; control set to 1, mean ± SEM): 2.16 ± 0.22
- IC50 (MDA breast cancer cells): 11.5 µM
- selectivity index to MDA (MDA breast cancer cells): 11.22
- IC50 (VEGFR-2 kinase): 0.19 µM and 0.192 µM
- IC50 (A549 lung cancer cells): 10.6 µM
- selectivity index to A549 (A549 lung cancer cells): 12.18
- IC50 [1]: 12.5 µM
- selectivity ratio at 24 h [2]: 10.4
- cell accumulation in the G2/M phase (HepG-2 cells [3]; control 15.16%): 25.22%
- cell accumulation rate at S phase (HepG-2 cells [3]; control 20.14%): 46.10%
- cell accumulation percentage in phase G1 (HepG-2 cells [3]; control 63.18%): 27.37%
- increase in caspase-3 level compared to untreated cells (caspase-3): 2.3 fold
- Protein Level (Normalized to β-Actin) Caspases-3 (caspase-3; control set to 1, mean ± SEM): 2.32 ± 0.11
- increase of early apoptosis rate compared to control (HepG-2 cells [4]; HepG-2, 9.52 µM): about 9 fold
- increase of late apoptosis compared to control (HepG-2 cells [4]; HepG-2, 9.52 µM): 3 fold
- Necrosis (HepG-2 cells [4]; HepG-2, 9.52 µM, 48 h, control 0.11, mean ± SEM): 0.17 ± 0.01
- Apoptosis, Late (HepG-2 cells [4]; HepG-2, 9.52 µM, 48 h, control 0.13, mean ± SEM): 0.38 ± 0.09
- Apoptosis, Early (HepG-2 cells [4]; HepG-2, 9.52 µM, 48 h, control 4.75, mean ± SEM): 43.60% and 43.60 ± 4.16 %
- effect on HepG-2 necrosis (HepG-2 cells [4]; HepG-2, 9.52 µM, in words): weak effect
- viability at 9.52 µM (HepG-2 cells [4]; Homo sapiens, HepG2, 48 h, read-out: Viable cells): 56 ± 4.19%

Compound: O=C(CN1CCN(c2nc3ccccc3[nH]c2=O)CC1)NCc1ccccc1 [Compound 14, N-benzyl-2-(4-(3-oxo-3,4-dihydroquinoxalin-2-yl)piperazin-1-yl)acetamide]
- IC50 (WISH normal cell line): 35.7 µM
- IC50 (MDA breast cancer cells): 20 µM
- IC50 (A549 lung cancer cells): 14.7 µM
- IC50 [1]: 16.6 µM

Compound: CNC(=O)c1cc(Oc2ccc(NC(=O)Nc3ccc(Cl)c(C(F)(F)F)c3)cc2)ccn1 [Sorafenib, reference compound]
- IC50 (MDA breast cancer cells): 10.8 µM
- IC50 (A549 lung cancer cells): 14.1 µM
- IC50 [1]: 9.25 µM

More lines, main results first:

- IC50 (MDA breast cancer cells): 17.9 µM
- IC50 (VEGFR-2 kinase): 0.258 ± 0.023 µM
- IC50 (A549 lung cancer cells): 11.2 µM
- IC50 [1]: 13.2 µM
Compound: O=C(CN1CCN(c2nc3ccccc3[nH]c2=O)CC1)Nc1ccccc1 [Compound 13a, 2-(4-(3-oxo-3,4-dihydroquinoxalin-2-yl)piperazin-1-yl)-N-phenylacetamide]
- IC50 (WISH normal cell line): 106 µM

- IC50 (HepG-2 hepatoma cells): 8.83 µM
- IC50 (MDA breast cancer cells): 14.7 µM
- IC50 (VEGFR-2 kinase): 0.471 ± 0.034 µM
- IC50 (A549 lung cancer cells): 11 µM
- IC50 [1]: 10.5 µM
Compound: COc1ccc(NC(=O)CN2CCN(c3nc4ccccc4[nH]c3=O)CC2)cc1 [Compound 13b, N-(4-methoxyphenyl)-2-(4-(3-oxo-3,4-dihydroquinoxalin-2-yl)piperazin-1-yl)acetamide]
- IC50 (WISH normal cell line): 109 µM
- selectivity index to HepG-2 (HepG-2 hepatoma cells): 12.35
- selectivity index to MDA (MDA breast cancer cells): 7.40
- selectivity index to A549 (A549 lung cancer cells): 9.94
- selectivity ratio at 24 h [2]: 10.4

- IC50 (MDA breast cancer cells): 12.1 µM
- IC50 (A549 lung cancer cells): 12.8 µM
- IC50 [1]: 9.05 µM
Compound: O=C(CN1CCN(c2nc3ccccc3[nH]c2=O)CC1)Nc1ccc(Cl)cc1 [Compound 13c, N-(4-chlorophenyl)-2-(4-(3-oxo-3,4-dihydroquinoxalin-2-yl)piperazin-1-yl)acetamide]
- IC50 (WISH normal cell line): 42.1 µM

- IC50 (HepG-2 hepatoma cells): 8.35 µM
- IC50 (MDA breast cancer cells): 14.4 µM
- IC50 (VEGFR-2 kinase): 0.602 ± 0.048 µM
- IC50 (A549 lung cancer cells): 13.4 µM
- IC50 [1]: 13 µM
Compound: O=C(CN1CCN(c2nc3ccccc3[nH]c2=O)CC1)Nc1ccc(F)cc1 [Compound 13d, N-(4-fluorophenyl)-2-(4-(3-oxo-3,4-dihydroquinoxalin-2-yl)piperazin-1-yl)acetamide]
- IC50 (WISH normal cell line): 60.5 µM

- IC50 (MDA breast cancer cells): 18.5 µM
- IC50 (A549 lung cancer cells): 12.6 µM
- IC50 [1]: 14.3 µM
Compound: Cc1ccc(NC(=O)CN2CCN(c3nc4ccccc4[nH]c3=O)CC2)cc1 [Compound 13e, 2-(4-(3-oxo-3,4-dihydroquinoxalin-2-yl)piperazin-1-yl)-N-(p-tolyl)acetamide]
- IC50 (WISH normal cell line): 39.6 µM

- IC50 (HepG-2 hepatoma cells): 8.4 µM
- IC50 (MDA breast cancer cells): 16.4 µM
- IC50 (VEGFR-2 kinase): 0.465 ± 0.046 µM
- IC50 (A549 lung cancer cells): 11.3 µM
- IC50 [1]: 9.01 µM
Compound: CC(=O)c1ccc(NC(=O)CN2CCN(c3nc4ccccc4[nH]c3=O)CC2)cc1 [Compound 13f, N-(4-acetylphenyl)-2-(4-(3-oxo-3,4-dihydroquinoxalin-2-yl)piperazin-1-yl)acetamide]
- IC50 (WISH normal cell line): 54.8 µM

- IC50 (MDA breast cancer cells): 24.6 µM
- IC50 (A549 lung cancer cells): 10.5 µM
- IC50 [1]: 19.4 µM
Compound: O=C(CN1CCN(c2nc3ccccc3[nH]c2=O)CC1)Nc1ccc([N+](=O)[O-])cc1 [Compound 13g, N-(4-nitrophenyl)-2-(4-(3-oxo-3,4-dihydroquinoxalin-2-yl)piperazin-1-yl)acetamide]
- IC50 (WISH normal cell line): 38.6 µM
